Measured values collected from several papers.
Each line is one published result; the experiments were not run side by side.
Cell line: MCF7
Observed: cell growth or viability

The inhibition of `COc1ccc(CNC[C@](O)(COCc2ccc(OC)cc2)[C@@H]2CC[C@@H](C)C[C@H]2OCc2ccc(OC)cc2)cc1` is reported as 101% (MTT; 30 µM, 72 h).
With `O=C1CC[C@H](N2Cc3cc(N4CCN(CC5CCN(c6ccc([C@@H]7c8ccc(O)cc8CC[C@@H]7c7ccccc7)cc6)CC5)CC4)ccc3C2=O)C(=O)N1` the GI50 was 0.0033 µM (ATP luminescence; 5 days).
The cell death of `CC(=NNC(=O)c1ccccc1)c1ccc(Nc2nnc(-c3ccc(Cl)cc3)c3ccccc23)cc1` is reported as 94.1% (MTT; 10 µM).
`CC(=O)Nc1ccc(/C(C)=N/N=c2\sc(C(C)=O)nn2-c2ccc(C)cc2)cc1` has a viability of 99.7% (MTT; 0.312 µM).
The viability of `CC(=NNC(=O)c1ccccc1Cl)c1ccc(Nc2nnc(-c3ccc(Cl)cc3)c3ccccc23)cc1` is reported as 8.28% (MTT; 5 µM, 24 h).
For `C[C@@H]1CC[C@@H]([C@@](O)(CNCc2cccc3ccccc23)COCc2ccccc2)[C@H](OCc2ccccc2)C1`, the inhibition was 82.9% (MTT; 10 µM, 72 h).
`COc1ccc(-c2cc(-c3ccc(Br)cc3)c3c(=O)[nH]c(=O)[nH]c3n2)cc1` has an IC50 of 9.94 µM (MTT; 48 h).
The viability of `CC(=O)c1nn(-c2ccc(C)cc2)/c(=N/N=C(\C)c2ccc(NC(=O)c3ccccc3)cc2)s1` is reported as 4.79% (MTT; 0.625 µM).
With `CC(=NNC(N)=S)c1ccc(Nc2nnc(-c3ccc(Cl)cc3)c3ccccc23)cc1` the viability was 9.07% (MTT; 5 µM, 24 h).
`COc1ccccc1CNC[C@@](C)(O)[C@@H]1CC[C@@H](C)C[C@H]1OCc1ccccc1` has an inhibition of 98.1% (MTT; 30 µM, 72 h).
With `O=C(Nc1ccc(Oc2nnc(-c3ccc(Cl)cc3)c3ccccc23)cc1)c1ccccc1` the cell death was 93.4% (MTT; 2.5 µM).
With `COc1ccc(-c2cc(-c3ccc(OC)cc3)c3c(=O)n(C)c(=O)n(C)c3n2)cc1` the IC50 was 18.6 µM (MTT; 48 h).
`C[C@@H]1CC[C@@H]([C@@](O)(CNCc2ccccc2)COCc2ccc(F)cc2)[C@H](OCc2ccc(F)cc2)C1` gave an inhibition of 96.2% (MTT; 10 µM, 72 h).
`O=C(Nc1ccccc1)Nc1ccc(Oc2nnc(-c3ccc(Cl)cc3)c3ccccc23)cc1` has a cell death of 95.4% (MTT; 0.625 µM).
`CCOC(=O)c1nn(-c2cccc(Cl)c2)/c(=N/N=C(\C)c2ccc(NC(=O)c3ccc(Cl)cc3)cc2)s1` gave a viability of 3.71% (MTT; 10 µM).
`C[C@@H]1CC[C@@H]([C@@](O)(CNCc2ccccc2)COCc2ccccc2)[C@H](OCc2ccccc2)C1` has an inhibition of 96.4% (MTT; 30 µM, 72 h).
`CC(=O)c1nn(-c2ccccc2Cl)/c(=N/N=C(\C)c2ccc(NC(=O)c3ccccc3)cc2)s1` gave a viability of 9.62% (MTT; 0.156 µM).
`COc1ccc(CNC[C@](O)(COCc2ccc(F)cc2)[C@@H]2CC[C@@H](C)C[C@H]2OCc2ccc(F)cc2)cc1` has an inhibition of 97.7% (MTT; 10 µM, 72 h).
For `S=C(Nc1ccccc1)Nc1ccc(Oc2nnc(-c3ccc(Cl)cc3)c3ccccc23)cc1`, the cell death was 97.2% (MTT; 10 µM).
For `CCOC(=O)c1nn(-c2cccc(Cl)c2)/c(=N/N=C(\C)c2ccc(NC(=O)c3ccccc3)cc2)s1`, the viability was 59.2% (MTT; 0.156 µM).
